# Reference: ChEMBL document CHEMBL2177039, “Identification of a chemical probe for bromo and extra C-terminal bromodomain inhibition through optimization of a fragment-derived hit” (J Med Chem, 2012)
# Experiments:
# [1] = target: Bromodomain-containing protein 4 (Homo sapiens, UniProt O60885); assay: Inhibition of BRD4 isoform 1 by AlphaScreen assay
# Method in brief: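 His-tagged bromodomain protein preincubated 30 min at room temperature with compound in 50 mM HEPES, 100 mM NaCl, 0.1% BSA, pH 7.4, plus 0.05% CHAPS; biotinylated peptide added for a further 30 min; streptavidin donor and nickel chelate acceptor beads (25 µg/ml each) then added, 60 min in the dark.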
# [2] = Tmax in mouse at 2 mg/kg, sc; format: ADME, organism-based; design: dose 2 mg/kg, route subcutaneous; settings: in vivo
# [3] = Half life in mouse at 2 mg/kg, sc; format: ADME, organism-based; design: dose 2 mg/kg, route subcutaneous; settings: in vivo
# [4] = Cmax in mouse at 2 mg/kg, sc; format: ADME, organism-based; design: dose 2 mg/kg, route subcutaneous; settings: in vivo
# [5] = Protein binding in rat plasma; format: ADME, cell-free; settings: read-out: PPB (converted)
# [6] = Drug concentration in rat gut at 1 mg/kg, iv measured 7 hrs post dose; format: ADME, organism-based; design: dose 1 mg/kg, route intravenous; settings: read-out: Drug uptake
# [7] = Oral bioavailability […] in rat at 2 mg/kg; format: ADME, organism-based; settings: in vivo
# [8] = system: Liver microsomes; assay: Half life in rat liver microsomes; format: ADME, Microsome
# [9] = Half life in rat at 1 mg/kg, iv; format: ADME, organism-based; design: dose 1 mg/kg, route intravenous; settings: in vivo
# [10] = Plasma clearance in rat at 1 mg/kg, iv; format: ADME, organism-based; design: dose 1 mg/kg, route intravenous
# [11] = Volume of distribution in rat at 1 mg/kg, iv; format: ADME, organism-based; design: dose 1 mg/kg, route intravenous; settings: in vivo
# [12] = target: Bromodomain adjacent to zinc finger domain protein 2B (Homo sapiens) (UniProt Q9UIF8); assay: Binding affinity to BAZ2B assessed as change in melting temperature at 10 uM by thermal shift assay
# [13] = target: Histone acetyltransferase KAT2B (Homo sapiens) (UniProt Q92831); assay: Binding affinity to PCAF assessed as change in melting temperature at 10 uM by thermal shift assay
# [14] = target: Protein polybromo-1 (Homo sapiens) (UniProt Q86U86); assay: Binding affinity to pb1 isoform 5 assessed as change in melting temperature at 10 uM by thermal shift assay
# [15] = target: Bromodomain testis-specific protein (Homo sapiens) (UniProt Q58F21); assay: Binding affinity to BRDT isoform 1 assessed as change in melting temperature at 10 uM by thermal shift assay
# [16] = target: Bromodomain-containing protein 3 (Homo sapiens) (UniProt Q15059); assay: Binding affinity to BRD3 isoform 2 assessed as change in melting temperature at 10 uM by thermal shift assay
# [17] = target: Bromodomain-containing protein 3 (Homo sapiens) (UniProt Q15059); assay: Binding affinity to BRD3 isoform 1 assessed as change in melting temperature at 10 uM by thermal shift assay
# [18] = target: Bromodomain-containing protein 2 (Homo sapiens) (UniProt P25440); assay: Binding affinity to BRD2 isoform 2 assessed as change in melting temperature at 10 uM by thermal shift assay
# [19] = target: Bromodomain-containing protein 2 (Homo sapiens) (UniProt P25440); assay: Binding affinity to BRD2 isoform 1 assessed as change in melting temperature at 10 uM by thermal shift assay
# [20] = target: T1, CREB-binding protein (Homo sapiens, UniProt Q92793); assay: Binding affinity to CREBBP assessed as change in melting temperature at 10 uM by thermal shift assay
# [21] = target: T1, CREB-binding protein; assay: Binding affinity to CREBBP by SPR method
# Target sequence in this assay (Q92793 whole entry): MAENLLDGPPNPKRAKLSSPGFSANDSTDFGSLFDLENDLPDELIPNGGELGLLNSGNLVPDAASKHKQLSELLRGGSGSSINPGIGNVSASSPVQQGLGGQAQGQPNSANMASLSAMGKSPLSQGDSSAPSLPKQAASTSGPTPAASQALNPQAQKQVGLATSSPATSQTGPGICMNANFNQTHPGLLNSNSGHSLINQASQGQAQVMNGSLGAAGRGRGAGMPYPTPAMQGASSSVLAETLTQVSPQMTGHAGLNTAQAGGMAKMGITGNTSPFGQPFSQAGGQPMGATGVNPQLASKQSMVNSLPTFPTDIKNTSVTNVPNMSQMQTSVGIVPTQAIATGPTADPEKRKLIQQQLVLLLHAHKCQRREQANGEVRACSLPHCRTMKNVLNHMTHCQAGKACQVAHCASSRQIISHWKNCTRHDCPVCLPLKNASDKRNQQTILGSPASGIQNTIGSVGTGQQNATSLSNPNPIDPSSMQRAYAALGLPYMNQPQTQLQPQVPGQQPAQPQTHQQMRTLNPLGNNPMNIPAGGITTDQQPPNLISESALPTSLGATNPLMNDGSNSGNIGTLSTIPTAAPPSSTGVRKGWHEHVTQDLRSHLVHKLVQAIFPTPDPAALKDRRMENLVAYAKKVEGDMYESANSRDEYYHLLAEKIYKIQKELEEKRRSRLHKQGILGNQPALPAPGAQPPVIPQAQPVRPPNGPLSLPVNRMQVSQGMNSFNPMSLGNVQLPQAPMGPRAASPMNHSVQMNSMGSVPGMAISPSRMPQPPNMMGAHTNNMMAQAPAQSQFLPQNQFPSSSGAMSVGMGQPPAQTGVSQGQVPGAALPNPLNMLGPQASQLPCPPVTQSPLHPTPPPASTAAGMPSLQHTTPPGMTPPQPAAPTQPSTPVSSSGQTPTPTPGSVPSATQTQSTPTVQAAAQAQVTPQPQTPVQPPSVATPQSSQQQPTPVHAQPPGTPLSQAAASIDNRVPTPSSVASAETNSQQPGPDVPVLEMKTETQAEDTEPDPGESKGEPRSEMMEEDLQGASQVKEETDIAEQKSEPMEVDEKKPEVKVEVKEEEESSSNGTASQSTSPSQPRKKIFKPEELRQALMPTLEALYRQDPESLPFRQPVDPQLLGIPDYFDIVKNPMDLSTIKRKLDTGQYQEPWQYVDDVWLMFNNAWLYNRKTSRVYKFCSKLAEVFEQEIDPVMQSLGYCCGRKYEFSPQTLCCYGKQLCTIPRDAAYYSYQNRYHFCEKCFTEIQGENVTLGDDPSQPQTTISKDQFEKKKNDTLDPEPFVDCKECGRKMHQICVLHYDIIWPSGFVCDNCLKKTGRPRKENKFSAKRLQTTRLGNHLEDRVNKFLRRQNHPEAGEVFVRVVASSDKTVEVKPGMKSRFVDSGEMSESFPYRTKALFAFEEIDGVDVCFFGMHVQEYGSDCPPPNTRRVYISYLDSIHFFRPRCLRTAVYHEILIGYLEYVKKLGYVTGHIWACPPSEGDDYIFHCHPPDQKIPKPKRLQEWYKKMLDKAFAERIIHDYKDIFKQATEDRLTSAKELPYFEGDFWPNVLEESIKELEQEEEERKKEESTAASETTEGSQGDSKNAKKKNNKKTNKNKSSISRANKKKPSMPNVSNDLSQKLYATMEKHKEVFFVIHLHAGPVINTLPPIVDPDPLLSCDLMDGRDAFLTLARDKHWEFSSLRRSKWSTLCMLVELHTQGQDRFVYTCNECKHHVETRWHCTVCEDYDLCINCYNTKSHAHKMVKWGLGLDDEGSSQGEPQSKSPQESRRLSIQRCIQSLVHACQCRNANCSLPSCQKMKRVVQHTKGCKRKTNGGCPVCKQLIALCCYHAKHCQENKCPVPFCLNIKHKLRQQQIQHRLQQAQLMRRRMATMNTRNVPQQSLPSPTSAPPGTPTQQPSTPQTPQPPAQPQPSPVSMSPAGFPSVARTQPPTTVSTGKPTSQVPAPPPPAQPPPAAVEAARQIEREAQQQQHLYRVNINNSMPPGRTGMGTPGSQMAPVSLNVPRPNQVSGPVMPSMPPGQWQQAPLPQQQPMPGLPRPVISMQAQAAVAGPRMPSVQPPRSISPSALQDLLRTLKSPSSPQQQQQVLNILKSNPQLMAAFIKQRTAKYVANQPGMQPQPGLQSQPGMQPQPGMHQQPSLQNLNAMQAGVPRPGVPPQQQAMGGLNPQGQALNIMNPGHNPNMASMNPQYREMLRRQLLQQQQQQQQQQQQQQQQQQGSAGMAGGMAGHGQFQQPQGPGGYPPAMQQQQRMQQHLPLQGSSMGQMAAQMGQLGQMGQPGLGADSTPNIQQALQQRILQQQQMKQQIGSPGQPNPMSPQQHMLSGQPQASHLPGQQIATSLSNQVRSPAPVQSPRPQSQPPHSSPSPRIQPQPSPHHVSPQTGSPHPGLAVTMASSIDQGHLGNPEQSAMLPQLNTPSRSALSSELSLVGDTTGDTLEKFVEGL
# [22] = system: PBMC; assay: Inhibition of LPS-induced IL6 production in human PBMC by ELISA; format: functional, cell-based
# Method in brief: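 Mononuclear cells washed in Ca/Mg-free PBS, then RPMI + 5% FBS; plated at 2E5 cells/well. Compound added at 0.1% DMSO final and preincubated 30 min; stimulated with ultrapure LPS O111:B4 at 0.5 ng/ml final. Supernatants collected after 20 h; cytokines measured by multiplex ELISA.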
# Chain of Bromodomain-containing protein 3 (Homo sapiens) (Q15059 2-726 limits assumed): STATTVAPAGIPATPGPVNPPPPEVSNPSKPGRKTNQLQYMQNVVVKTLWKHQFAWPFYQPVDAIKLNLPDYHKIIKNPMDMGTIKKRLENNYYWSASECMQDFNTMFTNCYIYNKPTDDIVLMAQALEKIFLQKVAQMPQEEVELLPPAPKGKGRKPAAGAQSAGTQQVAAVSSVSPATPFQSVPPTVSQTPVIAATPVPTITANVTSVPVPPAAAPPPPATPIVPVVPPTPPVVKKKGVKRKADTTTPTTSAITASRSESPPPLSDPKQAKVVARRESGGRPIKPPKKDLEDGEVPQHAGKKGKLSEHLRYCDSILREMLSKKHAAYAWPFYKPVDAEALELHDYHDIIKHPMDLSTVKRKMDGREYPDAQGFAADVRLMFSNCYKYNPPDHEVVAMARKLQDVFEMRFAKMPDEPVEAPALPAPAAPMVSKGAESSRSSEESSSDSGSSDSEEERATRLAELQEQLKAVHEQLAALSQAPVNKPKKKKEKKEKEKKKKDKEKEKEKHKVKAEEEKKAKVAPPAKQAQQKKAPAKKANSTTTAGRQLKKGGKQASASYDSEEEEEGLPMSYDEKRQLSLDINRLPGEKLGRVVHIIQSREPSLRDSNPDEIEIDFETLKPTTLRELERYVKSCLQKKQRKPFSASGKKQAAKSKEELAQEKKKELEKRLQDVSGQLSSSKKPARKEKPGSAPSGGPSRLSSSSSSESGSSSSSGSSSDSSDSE
# Chain of Bromodomain-containing protein 2 (Homo sapiens) (P25440 whole entry, looked up, canonical isoform): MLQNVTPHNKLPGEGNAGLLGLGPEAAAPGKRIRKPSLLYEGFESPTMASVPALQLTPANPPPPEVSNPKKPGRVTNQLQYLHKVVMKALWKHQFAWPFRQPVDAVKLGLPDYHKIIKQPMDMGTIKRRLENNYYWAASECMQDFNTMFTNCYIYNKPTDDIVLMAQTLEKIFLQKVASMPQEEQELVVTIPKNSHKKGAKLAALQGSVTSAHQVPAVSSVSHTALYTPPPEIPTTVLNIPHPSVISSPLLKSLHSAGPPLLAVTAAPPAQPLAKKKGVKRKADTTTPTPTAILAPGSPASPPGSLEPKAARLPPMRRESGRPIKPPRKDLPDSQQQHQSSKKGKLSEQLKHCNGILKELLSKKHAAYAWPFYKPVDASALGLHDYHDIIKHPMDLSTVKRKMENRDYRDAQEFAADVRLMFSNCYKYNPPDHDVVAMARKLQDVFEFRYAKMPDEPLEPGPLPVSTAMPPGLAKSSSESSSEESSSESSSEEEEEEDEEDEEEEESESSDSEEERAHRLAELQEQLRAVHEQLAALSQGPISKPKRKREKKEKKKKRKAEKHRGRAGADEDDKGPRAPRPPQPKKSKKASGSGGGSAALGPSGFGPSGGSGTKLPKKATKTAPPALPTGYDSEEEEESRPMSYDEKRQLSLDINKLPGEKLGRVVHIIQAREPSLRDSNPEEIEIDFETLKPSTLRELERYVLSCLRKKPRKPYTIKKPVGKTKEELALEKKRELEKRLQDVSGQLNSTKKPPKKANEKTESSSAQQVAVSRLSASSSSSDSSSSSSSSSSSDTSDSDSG
# Chain of Histone acetyltransferase KAT2B (Homo sapiens) (Q92831 whole entry, looked up, canonical isoform): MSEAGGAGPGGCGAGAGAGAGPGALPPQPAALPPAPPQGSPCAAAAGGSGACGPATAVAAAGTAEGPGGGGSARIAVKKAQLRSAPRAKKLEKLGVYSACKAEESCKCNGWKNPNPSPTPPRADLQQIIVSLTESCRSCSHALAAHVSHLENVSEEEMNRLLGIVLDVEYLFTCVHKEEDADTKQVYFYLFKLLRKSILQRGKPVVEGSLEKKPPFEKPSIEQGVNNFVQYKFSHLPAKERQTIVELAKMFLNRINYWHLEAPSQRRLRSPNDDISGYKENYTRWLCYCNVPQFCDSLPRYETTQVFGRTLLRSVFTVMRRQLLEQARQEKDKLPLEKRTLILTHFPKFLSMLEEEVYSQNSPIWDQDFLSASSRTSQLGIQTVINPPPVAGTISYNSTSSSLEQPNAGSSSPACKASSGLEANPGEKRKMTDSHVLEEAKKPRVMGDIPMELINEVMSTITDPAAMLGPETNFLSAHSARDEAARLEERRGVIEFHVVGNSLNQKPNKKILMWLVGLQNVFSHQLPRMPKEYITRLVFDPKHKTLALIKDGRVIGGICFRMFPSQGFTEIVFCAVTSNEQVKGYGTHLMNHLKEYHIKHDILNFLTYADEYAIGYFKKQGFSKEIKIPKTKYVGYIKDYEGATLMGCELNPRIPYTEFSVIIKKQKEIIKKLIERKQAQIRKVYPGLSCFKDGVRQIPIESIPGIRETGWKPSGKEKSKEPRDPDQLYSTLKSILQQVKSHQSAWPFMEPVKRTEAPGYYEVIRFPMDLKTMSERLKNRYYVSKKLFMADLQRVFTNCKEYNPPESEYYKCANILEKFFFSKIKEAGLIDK
compound,measurement,setting,value
Cc1ccc(S(=O)(=O)Nc2ccc3c(c2)CN(C)C(=O)N3)cc1,IC50,[1],390 nM
CCNS(=O)(=O)c1ccc2c(c1)CN(C)C(=O)N2,IC50,[1],1900 nM
CN1Cc2cc(NS(=O)(=O)c3ccccc3F)ccc2NC1=O,IC50,[1],360 nM
COc1cccc(S(=O)(=O)Nc2ccc3c(c2)CN(C)C(=O)N3)c1,IC50,[1],730 nM
CN1Cc2cc(S(=O)(=O)N3CCCC3)ccc2NC1=O,IC50,[1],4800 nM
CN1Cc2cc(NS(=O)(=O)c3ccc(F)cc3Cl)ccc2NC1=O,IC50,[1],180 nM
CN1Cc2cc(NS(=O)(=O)c3ccc(C#N)cc3)ccc2NC1=O,IC50,[1],2300 nM
CN1Cc2cc(NS(=O)(=O)c3ccccc3C(F)(F)F)ccc2NC1=O,IC50,[1],470 nM
Cc1ccccc1S(=O)(=O)Nc1ccc2c(c1)CN(C)C(=O)N2,IC50,[1],220 nM
COc1ccc(S(=O)(=O)Nc2ccc3c(c2)CN(C)C(=O)N3)cc1,IC50,[1],880 nM
CN1Cc2cc(NS(=O)(=O)c3ccccc3)ccc2NC1=O,IC50,[1],880 nM
COc1ccccc1S(=O)(=O)Nc1ccc2c(c1)CN(C)C(=O)N2,Tmax,[2],1 h
same,half-life,[3],2 h
same,Cmax,[4],58 ng/mL
same,fraction unbound,[5],0.31
same,concentration at 7 h,[6],62 ng/mL
same,bioavailability,[7],32%
same,t1/2,[8],> 2 h
same,half-life,[9],1 h
same,clearance,[10],18 mL/min/kg
same,Vd,[11],1 L/kg
same,ΔTm,[12],0.3 °C
same,ΔTm,[13],0.81 °C
same,ΔTm,[14],0.83 °C
same,ΔTm,[15],2.08 °C
same,ΔTm,[16],5.45 °C
same,ΔTm,[17],5.24 °C
same,ΔTm,[18],5.32 °C
same,ΔTm,[19],4.61 °C
same,ΔTm,[20],1.7 °C
same,Kd,[21],49000 nM
same,EC50,[22],1890 nM
